Assay results as given in ChEMBL document CHEMBL3853342, “Design, synthesis and biological evaluation of novel benzo-α-pyrone containing piperazine derivatives as potential BRAFV600E inhibitors” (Bioorg Med Chem Lett, 2016).
Active and inactive are the calls of the source. No cut-off for these calls is given here.

How the values were obtained:
[1] = target: Serine/threonine-protein kinase B-raf (Homo sapiens, UniProt P15056, V600E); experiment: Inhibition of human recombinant GST-tagged BRAF catalytic domain (416 to 766 residues) V600E mutant expressed in baculovirus expression system preincubated for 1 hr followed by human full length recombinant N-terminal His-tagged MEK1 substrate addition measured after 25 mins by gel electrophoresis method
[2] = Antiproliferative activity against human A375 cells assessed as cell growth inhibition after 24 hrs by MTT assay; assay type: functional, cell-based; conditions: A-375, 24 h
[3] = Antiproliferative activity against human WM266.4 cells harboring BRAF V600E mutant assessed as cell growth inhibition after 24 hrs by MTT assay; assay type: functional, cell-based; conditions: WM 266-4, 24 h
[4] = Antiproliferative activity against human WM1361 cells assessed as cell growth inhibition after 24 hrs by MTT assay; assay type: functional, cell-based; conditions: WM1361, 24 h
[5] = Cytotoxicity against human 293T cells assessed as cell growth inhibition after 24 hrs by MTT assay; assay type: toxicity, cell-based, HEK-293T
WM 266-4 [6] = experiment: Induction of apoptosis in human WM266.4 cells assessed as viable cells at 2 uM after 24 hrs by Annexin V-FITC/propidium iodide based flow cytometric analysis (reference value: 92.9 %); assay type: functional; conditions: WM 266-4, 24 h, read-out: Activity
Outline: (§1)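 Apoptosis in WM266-4 (BRAF V600E) cells after 24 h at 0, 2, 4 or 8 µM, by Annexin V-FITC/PI dual staining and flow cytometry. Percentages of apoptotic cells were calculated. Three independent experiments.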

WM 266-4 [7] = experiment: Induction of apoptosis in human WM266.4 cells assessed as early apoptotic cells at 2 uM after 24 hrs by Annexin V-FITC/propidium iodide based flow cytometric analysis (reference value: 1.60 %); assay type: functional; outline: as §1
WM 266-4 [8] = experiment: Induction of apoptosis in human WM266.4 cells assessed as late apoptotic cells at 2 uM after 24 hrs by Annexin V-FITC/propidium iodide based flow cytometric analysis (reference value: 5.04 %); assay type: functional; outline: as §1
WM 266-4 [9] = experiment: Induction of apoptosis in human WM266.4 cells assessed as necrotic cells at 2 uM after 24 hrs by Annexin V-FITC/propidium iodide based flow cytometric analysis (reference value: 0.435 %); assay type: functional; outline: as §1
WM 266-4 [10] = experiment: Induction of apoptosis in human WM266.4 cells assessed as viable cells at 4 uM after 24 hrs by Annexin V-FITC/propidium iodide based flow cytometric analysis (reference value: 92.9 %); assay type: functional; conditions: WM 266-4, 24 h, read-out: Activity; outline: as §1
WM 266-4 [11] = experiment: Induction of apoptosis in human WM266.4 cells assessed as early apoptotic cells at 4 uM after 24 hrs by Annexin V-FITC/propidium iodide based flow cytometric analysis (reference value: 1.60 %); assay type: functional; outline: as §1
WM 266-4 [12] = experiment: Induction of apoptosis in human WM266.4 cells assessed as late apoptotic cells at 4 uM after 24 hrs by Annexin V-FITC/propidium iodide based flow cytometric analysis (reference value: 5.04 %); assay type: functional; outline: as §1
WM 266-4 [13] = experiment: Induction of apoptosis in human WM266.4 cells assessed as necrotic cells at 4 uM after 24 hrs by Annexin V-FITC/propidium iodide based flow cytometric analysis (reference value: 0.435 %); assay type: functional; outline: as §1
WM 266-4 [14] = experiment: Induction of apoptosis in human WM266.4 cells assessed as viable cells at 8 uM after 24 hrs by Annexin V-FITC/propidium iodide based flow cytometric analysis (reference value: 92.9 %); assay type: functional; conditions: WM 266-4, 24 h, read-out: Activity; outline: as §1
WM 266-4 [15] = experiment: Induction of apoptosis in human WM266.4 cells assessed as early apoptotic cells at 8 uM after 24 hrs by Annexin V-FITC/propidium iodide based flow cytometric analysis (reference value: 1.60 %); assay type: functional; outline: as §1
WM 266-4 [16] = experiment: Induction of apoptosis in human WM266.4 cells assessed as late apoptotic cells at 8 uM after 24 hrs by Annexin V-FITC/propidium iodide based flow cytometric analysis (reference value: 5.04 %); assay type: functional; outline: as §1
WM 266-4 [17] = experiment: Induction of apoptosis in human WM266.4 cells assessed as necrotic cells at 8 uM after 24 hrs by Annexin V-FITC/propidium iodide based flow cytometric analysis (reference value: 0.435 %); assay type: functional; outline: as §1
[18] = Induction of apoptosis in human WM1361 cells assessed as viable cells at 20 uM after 24 hrs by Annexin V-FITC/propidium iodide based flow cytometric analysis (reference value: 95.2 %); assay type: functional; conditions: WM1361, 24 h, read-out: Activity
[19] = Induction of apoptosis in human WM1361 cells assessed as early apoptotic cells at 20 uM after 24 hrs by Annexin V-FITC/propidium iodide based flow cytometric analysis (reference value: 1.02 %); assay type: functional
[20] = Induction of apoptosis in human WM1361 cells assessed as late apoptotic cells at 20 uM after 24 hrs by Annexin V-FITC/propidium iodide based flow cytometric analysis (reference value: 2.96 %); assay type: functional
[21] = Induction of apoptosis in human WM1361 cells assessed as necrotic cells at 20 uM after 24 hrs by Annexin V-FITC/propidium iodide based flow cytometric analysis (reference value: 0.860 %); assay type: functional
[22] = Induction of apoptosis in human WM1361 cells assessed as viable cells at 40 uM after 24 hrs by Annexin V-FITC/propidium iodide based flow cytometric analysis (reference value: 95.2 %); assay type: functional; conditions: WM1361, 24 h, read-out: Activity
[23] = Induction of apoptosis in human WM1361 cells assessed as early apoptotic cells at 40 uM after 24 hrs by Annexin V-FITC/propidium iodide based flow cytometric analysis (reference value: 1.02 %); assay type: functional
[24] = Induction of apoptosis in human WM1361 cells assessed as late apoptotic cells at 40 uM after 24 hrs by Annexin V-FITC/propidium iodide based flow cytometric analysis (reference value: 2.96 %); assay type: functional
[25] = Induction of apoptosis in human WM1361 cells assessed as necrotic cells at 40 uM after 24 hrs by Annexin V-FITC/propidium iodide based flow cytometric analysis (reference value: 0.860 %); assay type: functional
[26] = Induction of apoptosis in human WM1361 cells assessed as viable cells at 60 uM after 24 hrs by Annexin V-FITC/propidium iodide based flow cytometric analysis (reference value: 95.2 %); assay type: functional; conditions: WM1361, 24 h, read-out: Activity
[27] = Induction of apoptosis in human WM1361 cells assessed as early apoptotic cells at 60 uM after 24 hrs by Annexin V-FITC/propidium iodide based flow cytometric analysis (reference value: 1.02 %); assay type: functional
[28] = Induction of apoptosis in human WM1361 cells assessed as late apoptotic cells at 60 uM after 24 hrs by Annexin V-FITC/propidium iodide based flow cytometric analysis (reference value: 2.96 %); assay type: functional
[29] = Induction of apoptosis in human WM1361 cells assessed as necrotic cells at 60 uM after 24 hrs by Annexin V-FITC/propidium iodide based flow cytometric analysis (reference value: 0.860 %); assay type: functional
WM 266-4 [30] = experiment: Induction of apoptosis in human WM266.4 cells assessed as DNA fragmentation up to 8 uM after 24 hrs by agarose gel electrophoresis; assay type: functional, cell-based
Outline: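 DNA ladder assay: WM266-4 cells cultured at 37 °C for 24 h with 0, 2, 4 or 8 µM. DNA isolated and run on 2.0% agarose gel beside 2000 bp and 15000 bp markers. Untreated cells served as control.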

[31] = Cell cycle arrest in human WM266.4 cells assessed as accumulation at G0/G1 phase at 2 uM after 24 hrs by propidium iodide staining based FACS analysis (reference value: 56.58 %); assay type: functional; conditions: WM 266-4
Outline: (§2)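 WM266-4 (BRAF V600E melanoma) cells exposed to 0, 2, 4 or 8 µM for 24 h. Cell-cycle distribution by flow cytometry, with G1, S and G2/M fractions gated. Three independent experiments.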

[32] = Cell cycle arrest in human WM266.4 cells assessed as accumulation at S phase at 2 uM after 24 hrs by propidium iodide staining based FACS analysis (reference value: 29.03 %); assay type: functional; conditions: WM 266-4; outline: as §2
[33] = Cell cycle arrest in human WM266.4 cells assessed as accumulation at G2/M phase at 2 uM after 24 hrs by propidium iodide staining based FACS analysis (reference value: 14.39 %); assay type: functional; conditions: WM 266-4; outline: as §2
[34] = Cell cycle arrest in human WM266.4 cells assessed as accumulation at G0/G1 phase at 4 uM after 24 hrs by propidium iodide staining based FACS analysis (reference value: 56.58 to 64.70%); assay type: functional; conditions: WM 266-4; outline: as §2
[35] = Cell cycle arrest in human WM266.4 cells assessed as accumulation at S phase at 4 uM after 24 hrs by propidium iodide staining based FACS analysis (reference value: 29.03 to 29.51%); assay type: functional; conditions: WM 266-4; outline: as §2
[36] = Cell cycle arrest in human WM266.4 cells assessed as accumulation at G2/M phase at 4 uM after 24 hrs by propidium iodide staining based FACS analysis (reference value: 5.79 to 14.39%); assay type: functional; conditions: WM 266-4; outline: as §2
[37] = Cell cycle arrest in human WM266.4 cells assessed as accumulation at G0/G1 phase at 8 uM after 24 hrs by propidium iodide staining based FACS analysis (reference value: 56.58 %); assay type: functional; conditions: WM 266-4; outline: as §2
[38] = Cell cycle arrest in human WM266.4 cells assessed as accumulation at S phase at 8 uM after 24 hrs by propidium iodide staining based FACS analysis (reference value: 29.03 %); assay type: functional; conditions: WM 266-4; outline: as §2
[39] = Cell cycle arrest in human WM266.4 cells assessed as accumulation at G2/M phase at 8 uM after 24 hrs by propidium iodide staining based FACS analysis (reference value: 14.39 %); assay type: functional; conditions: WM 266-4; outline: as §2
[40] = Cell cycle arrest in human WM266.4 cells assessed as accumulation at G2/M phase at 4 uM after 36 hrs by propidium iodide staining based FACS analysis (reference value: 5.79 %); assay type: functional; conditions: WM 266-4
WM 266-4 [41] = experiment: Induction of apoptosis in human WM266.4 cells assessed as increase in apoptotic cells after 24 hrs by Annexin V-FITC/propidium iodide based flow cytometric analysis; assay type: functional, cell-based; outline: as §1
[42] = Cell cycle arrest in human WM266.4 cells assessed as accumulation at S phase at 8 uM after 12 hrs by propidium iodide staining based FACS analysis (reference value: 29.51 %); conditions: WM 266-4
[43] = Cell cycle arrest in human WM266.4 cells assessed as accumulation at S phase at 8 uM after 36 hrs by propidium iodide staining based FACS analysis (reference value: 29.51 %); conditions: WM 266-4
[44] = Cell cycle arrest in human WM266.4 cells assessed as accumulation at G2/M phase at 8 uM after 12 hrs by propidium iodide staining based FACS analysis (reference value: 5.79 %); conditions: WM 266-4
[45] = Cell cycle arrest in human WM266.4 cells assessed as accumulation at G0/G1 phase at 8 uM after 12 hrs by propidium iodide staining based FACS analysis (reference value: 64.70 %); conditions: WM 266-4
[46] = Cell cycle arrest in human WM266.4 cells assessed as accumulation at G0/G1 phase at 8 uM after 36 hrs by propidium iodide staining based FACS analysis (reference value: 64.70 %); conditions: WM 266-4

Sequence of Serine/threonine-protein kinase B-raf (P15056 2-766 V600E limits assumed): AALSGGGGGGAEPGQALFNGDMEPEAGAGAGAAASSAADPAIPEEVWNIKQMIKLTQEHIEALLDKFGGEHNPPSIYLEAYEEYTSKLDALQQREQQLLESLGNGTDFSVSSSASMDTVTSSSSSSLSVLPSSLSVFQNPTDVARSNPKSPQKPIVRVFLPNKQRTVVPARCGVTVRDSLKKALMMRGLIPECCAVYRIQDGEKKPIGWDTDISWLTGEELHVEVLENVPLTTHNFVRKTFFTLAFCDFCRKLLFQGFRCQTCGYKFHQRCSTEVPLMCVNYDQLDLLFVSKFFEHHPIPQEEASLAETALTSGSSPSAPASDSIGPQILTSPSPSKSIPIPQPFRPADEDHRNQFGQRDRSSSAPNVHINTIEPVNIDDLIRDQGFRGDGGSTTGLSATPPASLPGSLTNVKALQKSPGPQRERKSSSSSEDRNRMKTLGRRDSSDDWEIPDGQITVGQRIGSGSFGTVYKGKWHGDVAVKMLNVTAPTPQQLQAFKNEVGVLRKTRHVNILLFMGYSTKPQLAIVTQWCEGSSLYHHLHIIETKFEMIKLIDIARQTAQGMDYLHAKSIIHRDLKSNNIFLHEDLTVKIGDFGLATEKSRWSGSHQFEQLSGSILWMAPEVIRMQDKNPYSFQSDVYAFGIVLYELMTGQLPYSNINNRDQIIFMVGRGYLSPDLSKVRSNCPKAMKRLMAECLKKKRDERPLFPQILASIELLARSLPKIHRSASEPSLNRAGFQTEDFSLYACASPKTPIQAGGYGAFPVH

## COc1ccc(N2CCN(c3c(CO)c(=O)oc4ccccc34)CC2)cc1
[1]
  IC50: 1840 nM
[2]
  IC50: 7.23 µM
[3]
  IC50: 5.61 µM
[4]
  IC50: 40.4 µM
[5]
  CC50 at 24 h: > 50 µM

## O=c1oc2ccccc2c(N2CCN(c3ccc(Cl)c(Cl)c3)CC2)c1CO
[1]
  IC50: 2560 nM
[2]
  IC50: 7.66 µM
[3]
  IC50: 6.04 µM
[4]
  IC50: 42.7 µM
[5]
  CC50 at 24 h: > 50 µM

## O=c1oc2ccccc2c(N2CCN(C(c3ccccc3)c3ccccc3)CC2)c1CO
[1]
  IC50: 370 nM
[2]
  IC50: 2.24 µM
[3]
  IC50: 1.35 µM
[4]
  IC50: 21.1 µM
[5]
  CC50 at 24 h: > 50 µM
WM 266-4 [6]
  viability at 2 µM: 67%
WM 266-4 [7]
  Activity: 13.4%
WM 266-4 [8]
  Activity: 14.5%
WM 266-4 [9]
  Activity: 5.06%
WM 266-4 [10]
  viability at 4 µM: 52.5%
WM 266-4 [11]
  Activity: 24.4%
WM 266-4 [12]
  Activity: 21.2%
WM 266-4 [13]
  Activity: 1.88%
WM 266-4 [14]
  viability at 8 µM: 37.1%
WM 266-4 [15]
  Activity: 27.1%
WM 266-4 [16]
  Activity: 32.7%
WM 266-4 [17]
  Activity: 3.07%
[18]
  viability at 20 µM: 94.1%
[19]
  Activity: 1.16%
[20]
  Activity: 3.36%
[21]
  Activity: 1.36%
[22]
  viability at 40 µM: 92.9%
[23]
  Activity: 0.856%
[24]
  Activity: 5.11%
[25]
  Activity: 1.15%
[26]
  viability at 60 µM: 91.8%
[27]
  Activity: 1.61%
[28]
  Activity: 5.29%
[29]
  Activity: 1.31%
WM 266-4 [30]
  Activity: Active
[31]
  Activity: 65.8%
[32]
  Activity: 21.6%
[33]
  Activity: 12.6%
[34]
  Activity: 76.4%
[35]
  Activity: 5.88%
[36]
  Activity: 7.56%
[37]
  Activity: 82.4%
[38]
  Activity: 6.48%
[39]
  Activity: 11.1%
[40]
  Activity: 2.41%
WM 266-4 [41]
  Activity: Dose-dependent effect
[42]
  Activity: 21.6%
[43]
  Activity: 8.26%
[44]
  Activity: 12.2%
[45]
  Activity: 66.2%
[46]
  Activity: 89.3%

## O=c1oc2ccccc2c(N2CCN(c3ccccc3)CC2)c1CO
[1]
  IC50: 8930 nM
[2]
  IC50: 17.2 µM
[3]
  IC50: 16.6 µM
[4]
  IC50: > 50 µM
[5]
  CC50 at 24 h: > 50 µM
